According to ChEMBL document CHEMBL2202989, “New adamantane phenylalkylamines with σ-receptor binding affinity and anticancer activity, associated with putative antagonism of neuropathic pain” (J Med Chem, 2012):
pIC50: −log10 of the molar value.

Assays:
IGROV-1 [1] = experiment: Induction of apoptosis in human IGROV1 cells assessed as total apoptotic death at 50 uM using annexin V/7-AAD by FACS analysis (reference value: 13 %); format: functional
Method in brief: (§1)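 Cells plated 24 h before treatment, then exposed 24 h to 0.5, 5, 15 or 50 μM compound (final DMSO 0.5%); vehicle controls included. Cells scraped and stained with annexin V-FITC and 7-AAD for 15 min on ice in the dark. Flow cytometry with 488 nm excitation, 10,000 gated cells. Early apoptosis was annexin V+/7-AAD−, late was annexin V+/7-AAD+.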

[2] = molecular target: Sigma non-opioid intracellular receptor 1 (Homo sapiens, UniProt Q99720); experiment: Displacement of [3H]-(+)-pentazocine from sigma 1 receptor in human Jurkat cell membrane; format: cell membranes
Sequence of Sigma non-opioid intracellular receptor 1 (Q99720 whole entry): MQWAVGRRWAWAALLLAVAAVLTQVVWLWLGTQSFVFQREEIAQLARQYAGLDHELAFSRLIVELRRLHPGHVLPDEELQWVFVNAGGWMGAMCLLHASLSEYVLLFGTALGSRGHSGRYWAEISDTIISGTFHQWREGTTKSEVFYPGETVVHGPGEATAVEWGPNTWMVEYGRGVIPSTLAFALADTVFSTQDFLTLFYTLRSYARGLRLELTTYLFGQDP
Method in brief: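 Jurkat cell membranes incubated with 8 nM [3H](+)-pentazocine and a range of test concentrations for 2 h at 22 °C in Tris-HCl buffer, pH 7.4. Nonspecific binding defined with 10 μM haloperidol. Run in triplicate.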

IGROV-1 [3] = experiment: Cell cycle arrest in human IGROV1 cells assessed as accumulation at G2 phase at 15 uM after 24 hrs using propidium iodide staining by FACS analysis (reference value: 19 %); format: functional
BXPC-3 [4] = experiment: Cell cycle arrest in human BxPC3 cells assessed as accumulation at sub G1 phase at 50 uM after 24 hrs using propidium iodide staining by FACS analysis (reference value: 9 %); format: functional
Method in brief: (§2)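 Cells were plated 24 h before treatment and exposed for 24 h at final 0.5, 5, 15 and 50 μM in 0.5% DMSO, against vehicle-treated controls. Cells were then trypsinised and fixed in cold ethanol for 3 h at 4 °C. They were stained in a mix of RNase (200 μg/mL) and PI (1 mg/mL) for 45 min at room temperature in the dark. Flow cytometry used 488 nm excitation and 10 000 gated cells. Phase percentages were assigned from DNA content.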

PC-3 [5] = experiment: Cell cycle arrest in human PC3 cells assessed as accumulation at G2 phase at 5 uM after 24 hrs using propidium iodide staining by FACS analysis (reference value: 12 %); format: functional
PC-3 [6] = experiment: Induction of apoptosis in human PC3 cells assessed as late apoptosis at 0.5 uM using annexin V/7-AAD by FACS analysis (reference value: 3 %); format: functional
BXPC-3 [7] = experiment: Cell cycle arrest in human BxPC3 cells assessed as accumulation at >G2/M phase at 0.5 uM after 24 hrs using propidium iodide staining by FACS analysis (reference value: 6 %); format: functional; method in brief: as §2
IGROV-1 [8] = experiment: Induction of apoptosis in human IGROV1 cells assessed as early apoptosis at 50 uM using annexin V/7-AAD by FACS analysis (reference value: 9 %); format: functional
IGROV-1 [9] = experiment: Induction of apoptosis in human IGROV1 cells assessed as cleaved caspase3 containing cells at 15 uM by antibody-based FACS analysis (reference value: 3.9 %); format: functional
PC-3 [10] = experiment: Induction of apoptosis in human PC3 cells assessed as early apoptosis at 5 uM using annexin V/7-AAD by FACS analysis (reference value: 5 %); format: functional; method in brief: as §1
IGROV-1 [11] = experiment: Cell cycle arrest in human IGROV1 cells assessed as accumulation at sub G1 phase at 15 uM after 24 hrs using propidium iodide staining by FACS analysis (reference value: 4 %); format: functional
BXPC-3 [12] = experiment: Cell cycle arrest in human BxPC3 cells assessed as accumulation at G2 phase at 5 uM after 24 hrs using propidium iodide staining by FACS analysis (reference value: 12 %); format: functional; method in brief: as §2
IGROV-1 [13] = experiment: Cell cycle arrest in human IGROV1 cells assessed as accumulation at G1 phase at 15 uM after 24 hrs using propidium iodide staining by FACS analysis (reference value: 27 %); format: functional; method in brief: as §2
BXPC-3 [14] = experiment: Cell cycle arrest in human BxPC3 cells assessed as accumulation at G2 phase at 50 uM after 24 hrs using propidium iodide staining by FACS analysis (reference value: 12 %); format: functional; method in brief: as §2
PC-3 [15] = experiment: Induction of apoptosis in human PC3 cells assessed as healthy cells at 0.5 uM using annexin V/7-AAD by FACS analysis (reference value: 91 %); format: functional
BXPC-3 [16] = experiment: Cell cycle arrest in human BxPC3 cells assessed as accumulation at >G2/M phase at 50 uM after 24 hrs using propidium iodide staining by FACS analysis (reference value: 6 %); format: functional; method in brief: as §2
PC-3 [17] = experiment: Cell cycle arrest in human PC3 cells assessed as accumulation at S phase at 50 uM after 24 hrs using propidium iodide staining by FACS analysis (reference value: 42 %); format: functional
BXPC-3 [18] = experiment: Induction of apoptosis in human BxPC3 cells assessed as healthy cells at 5 uM using annexin V/7-AAD by FACS analysis (reference value: 79 %); format: functional
Mus musculus = experiment: Toxicity in CD1 mouse assessed as mortality at 40 to 55 mg/kg, ip for 2 to 3 weeks; format: organism-based; parameters: route intraperitoneal; conditions: in vivo
Method in brief: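 CD-1 (male and female) and SCID mice dosed ip at 40−55 mg/kg in 5% Tween 80 for chronic 2−3 week regimens. Deaths and body weight loss compared with vehicle (Tween 80 or Cremophor) and reference-drug groups. Weight loss, neurological, behavioral and dietary changes recorded as toxicity signs.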

BXPC-3 [19] = experiment: Cell cycle arrest in human BxPC3 cells assessed as accumulation at S phase at 50 uM after 24 hrs using propidium iodide staining by FACS analysis (reference value: 33 %); format: functional; method in brief: as §2
[20] = (§3) Growth inhibition of human HUVEC cells after 48 hrs by SRB assay; format: cell-based; conditions: HUVEC cells
Method in brief: (§4)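 Cells grown in RPMI 1640 with 5% heat-inactivated FCS, 2 mM L-glutamine and antibiotics, 37 °C, 5% CO2. Seeded at 3500–30000 cells/well and left 24 h before dosing. DMSO solutions added at 10-fold dilutions from 100 to 0.01 μM for 48 h. Cells TCA-fixed and SRB-stained, absorbance read at 540 nm; GI50 derived against the time-zero plate.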

HUVEC = experiment: as §3; format: cell-based; conditions: huvec, 48 h; method in brief: as §4
IGROV-1 [21] = experiment: Cell cycle arrest in human IGROV1 cells assessed as accumulation at S phase at 15 uM after 24 hrs using propidium iodide staining by FACS analysis (reference value: 29 %); format: functional
IGROV-1 [22] = experiment: Cell cycle arrest in human IGROV1 cells assessed as accumulation at G2 phase at 5 uM after 24 hrs using propidium iodide staining by FACS analysis (reference value: 19 %); format: functional
PC-3 [23] = experiment: Antitumor activity against human PC3 cells xenografted in SCID mouse assessed as axillary metastasis at 55 mg/kg, ip administered 5 consecutive days in a week for two cycles measured after 2 cycles relative to control; format: functional; conditions: route intraperitoneal
Method in brief: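 PC3 xenografts were grown in SCID mice (10^6 cells per inoculum), 14 mice (28 tumors) per group, dosed ip from about 100 mm3. The test agent was given in 5% Tween 80; paclitaxel was given in Cremophor diluted in saline, with a vehicle of 1:1 ethanol/Cremophor diluted 1:3 in saline. Volume and %ΔT/ΔC were derived from caliper readings twice weekly. Occurrence of primary tumors and of axillary and bone metastases was scored (n = 7). Two-tailed t test.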

PC-3 [24] = experiment: Cell cycle arrest in human PC3 cells assessed as accumulation at sub G1 phase at 5 uM after 24 hrs using propidium iodide staining by FACS analysis (reference value: 4 %); format: functional

SMILES: CN1CCN(CCCc2ccc(C(c3ccccc3)C34CC5CC(CC(C5)C3)C4)cc2)CC1 (configuration not stated)
- Activity (IGROV-1 [1]): 64%
- pIC50 [2]: 7.32
- Activity (IGROV-1 [3]): 27%
- Activity (BXPC-3 [4]): 23%
- Activity (PC-3 [5]): 10%
- Activity (PC-3 [6]): 1%
- Activity (BXPC-3 [7]): 7%
- Activity (IGROV-1 [8]): 40%
- Activity (IGROV-1 [9]): 61.4%
- Activity (PC-3 [10]): 5%
- Activity (IGROV-1 [11]): 12%
- Activity (BXPC-3 [12]): 10%
- Activity (IGROV-1 [13]): 23%
- Activity (BXPC-3 [14]): 9%
- Activity (PC-3 [15]): 95%
- Activity (BXPC-3 [16]): 4%
- Activity (PC-3 [17]): 31%
- Activity (BXPC-3 [18]): 77%
- Activity (Mus musculus): Non-toxic
- Activity (BXPC-3 [19]): 33%
- GI50 at 48 h [20]: 2.98 µM
- LC50 (HUVEC): 8.62 µM
- TGI (HUVEC): 5.8 µM
- Activity (IGROV-1 [21]): 25%
- Activity (IGROV-1 [22]): 21%
- Activity (PC-3 [23]): 0%
- Activity (PC-3 [24]): 11%
